Results as given in ChEMBL document CHEMBL1122413, “Chloralanyl and propargylglycyl dipeptides. Suicide substrate containing antibacterials” (1983).

The molecules below were run on Escherichia coli (assay: Minimum inhibitory concentration against Escherichia coli). Conditions: not given.
Assay type: functional
How it was run: (§1)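 Agar dilution on defined peptide susceptibility medium with peptide in serial twofold dilutions. Strains subcultured on blood or chocolate agar. Inoculum from overnight culture in liquid peptide medium, diluted to approx 1×10^7 cfu/mL, applied by Steers replicator. Plates incubated overnight at 37 °C. MIC taken as lowest concentration permitting fewer than ten colonies at 16–18 h.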

SMILES | MIC
CSCC[C@H](N)C(=O)N[C@@H](CCl)C(=O)O.O=C(O)C(F)(F)F | 1.56 µg/mL
C[C@H](NC(=O)[C@@H](N)CCl)C(=O)O.O=C(O)C(F)(F)F | > 100 µg/mL
C[C@H](N)C(=O)N[C@@H](CCl)C(=O)O.O=C(O)C(F)(F)F | > 100 µg/mL
CCC[C@H](N)C(=O)N[C@@H](CCl)C(=O)O.O=C(O)C(F)(F)F | 1.56 µg/mL
C#CC[C@@H](NC(=O)[C@H](C)N)C(=O)O.O=C(O)C(F)(F)F | > 100 µg/mL

The molecules below were run on Klebsiella aerogenes (assay: Minimum inhibitory concentration against Enterobacter aerogenes). Conditions: not given.
Assay type: functional
How it was run: as §1

SMILES | MIC
CSCC[C@H](N)C(=O)N[C@@H](CCl)C(=O)O.O=C(O)C(F)(F)F | 6.25 µg/mL
C[C@H](NC(=O)[C@@H](N)CCl)C(=O)O.O=C(O)C(F)(F)F | > 100 µg/mL
C[C@H](N)C(=O)N[C@@H](CCl)C(=O)O.O=C(O)C(F)(F)F | > 100 µg/mL
CCC[C@H](N)C(=O)N[C@@H](CCl)C(=O)O.O=C(O)C(F)(F)F | > 100 µg/mL
C#CC[C@@H](NC(=O)[C@H](C)N)C(=O)O.O=C(O)C(F)(F)F | > 100 µg/mL

These molecules were tested on Enterobacter cloacae (assay: Minimum inhibitory concentration against Enterobacter cloacae). Conditions: not given.
Assay type: functional
How it was run: as §1

SMILES | MIC
CSCC[C@H](N)C(=O)N[C@@H](CCl)C(=O)O.O=C(O)C(F)(F)F | 6.25 µg/mL
C[C@H](NC(=O)[C@@H](N)CCl)C(=O)O.O=C(O)C(F)(F)F | > 100 µg/mL
C[C@H](N)C(=O)N[C@@H](CCl)C(=O)O.O=C(O)C(F)(F)F | > 100 µg/mL
CCC[C@H](N)C(=O)N[C@@H](CCl)C(=O)O.O=C(O)C(F)(F)F | 6.25 µg/mL
C#CC[C@@H](NC(=O)[C@H](C)N)C(=O)O.O=C(O)C(F)(F)F | > 100 µg/mL

These molecules were tested on Haemophilus influenzae (assay: Minimum inhibitory concentration against Hemophilus influenzae). Conditions: not given.
Assay type: functional
How it was run: (§2)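 Agar dilution on defined peptide susceptibility medium with hemin (25 μg/mL), NAD (25 μg/mL) and Isovitalex (1%) added, peptide in serial twofold dilutions. Colonies from overnight chocolate or blood agar resuspended in liquid peptide medium to 10⁸ cfu/mL, applied by Steers replicator. Incubation overnight at 37 °C under 7% CO₂. MIC: lowest concentration giving fewer than ten colonies at 16–18 h.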

SMILES | MIC
CSCC[C@H](N)C(=O)N[C@@H](CCl)C(=O)O.O=C(O)C(F)(F)F | 0.78 µg/mL
C[C@H](NC(=O)[C@@H](N)CCl)C(=O)O.O=C(O)C(F)(F)F | > 100 µg/mL
C[C@H](N)C(=O)N[C@@H](CCl)C(=O)O.O=C(O)C(F)(F)F | > 100 µg/mL
CCC[C@H](N)C(=O)N[C@@H](CCl)C(=O)O.O=C(O)C(F)(F)F | 0.78 µg/mL
C#CC[C@@H](NC(=O)[C@H](C)N)C(=O)O.O=C(O)C(F)(F)F | > 100 µg/mL

The molecules below were run on Klebsiella pneumoniae (assay: Minimum inhibitory concentration against Klebsiella pneumoniae). Conditions: not given.
Assay type: functional
How it was run: as §1

SMILES | MIC
CSCC[C@H](N)C(=O)N[C@@H](CCl)C(=O)O.O=C(O)C(F)(F)F | > 100 µg/mL
C[C@H](NC(=O)[C@@H](N)CCl)C(=O)O.O=C(O)C(F)(F)F | > 100 µg/mL
C[C@H](N)C(=O)N[C@@H](CCl)C(=O)O.O=C(O)C(F)(F)F | > 100 µg/mL
CCC[C@H](N)C(=O)N[C@@H](CCl)C(=O)O.O=C(O)C(F)(F)F | > 100 µg/mL
C#CC[C@@H](NC(=O)[C@H](C)N)C(=O)O.O=C(O)C(F)(F)F | > 100 µg/mL

What follows are molecules tested on Morganella morganii (assay: Minimum inhibitory concentration against Morganella morganii). Conditions: not given.
Assay type: functional
How it was run: as §1

SMILES | MIC
CSCC[C@H](N)C(=O)N[C@@H](CCl)C(=O)O.O=C(O)C(F)(F)F | 50 µg/mL
C[C@H](NC(=O)[C@@H](N)CCl)C(=O)O.O=C(O)C(F)(F)F | > 100 µg/mL
C[C@H](N)C(=O)N[C@@H](CCl)C(=O)O.O=C(O)C(F)(F)F | > 100 µg/mL
CCC[C@H](N)C(=O)N[C@@H](CCl)C(=O)O.O=C(O)C(F)(F)F | 50 µg/mL
C#CC[C@@H](NC(=O)[C@H](C)N)C(=O)O.O=C(O)C(F)(F)F | > 100 µg/mL

The molecules below were run on Pseudomonas aeruginosa (assay: Minimum inhibitory concentration against Pseudomonas aeruginosa). Conditions: not given.
Assay type: functional
How it was run: as §1

SMILES | MIC
CSCC[C@H](N)C(=O)N[C@@H](CCl)C(=O)O.O=C(O)C(F)(F)F | > 100 µg/mL
C[C@H](NC(=O)[C@@H](N)CCl)C(=O)O.O=C(O)C(F)(F)F | > 100 µg/mL
C[C@H](N)C(=O)N[C@@H](CCl)C(=O)O.O=C(O)C(F)(F)F | > 100 µg/mL
CCC[C@H](N)C(=O)N[C@@H](CCl)C(=O)O.O=C(O)C(F)(F)F | > 100 µg/mL
C#CC[C@@H](NC(=O)[C@H](C)N)C(=O)O.O=C(O)C(F)(F)F | > 100 µg/mL

These molecules were tested on Proteus mirabilis (assay: Minimum inhibitory concentration against Proteus mirabilis). Conditions: not given.
Assay type: functional
How it was run: as §1

SMILES | MIC
CSCC[C@H](N)C(=O)N[C@@H](CCl)C(=O)O.O=C(O)C(F)(F)F | 100 µg/mL
C[C@H](NC(=O)[C@@H](N)CCl)C(=O)O.O=C(O)C(F)(F)F | > 100 µg/mL
C[C@H](N)C(=O)N[C@@H](CCl)C(=O)O.O=C(O)C(F)(F)F | > 100 µg/mL
CCC[C@H](N)C(=O)N[C@@H](CCl)C(=O)O.O=C(O)C(F)(F)F | 12.5 µg/mL
C#CC[C@@H](NC(=O)[C@H](C)N)C(=O)O.O=C(O)C(F)(F)F | > 100 µg/mL

These molecules were tested on Salmonella typhimurium (assay: Minimum inhibitory concentration against Salmonella Typhimurium). Conditions: Salmonella enterica.
Assay type: functional, Salmonella enterica subsp. enterica serovar Typhimurium
How it was run: as §1

SMILES | MIC
CSCC[C@H](N)C(=O)N[C@@H](CCl)C(=O)O.O=C(O)C(F)(F)F | > 100 µg/mL
C[C@H](NC(=O)[C@@H](N)CCl)C(=O)O.O=C(O)C(F)(F)F | > 100 µg/mL
C[C@H](N)C(=O)N[C@@H](CCl)C(=O)O.O=C(O)C(F)(F)F | > 100 µg/mL
CCC[C@H](N)C(=O)N[C@@H](CCl)C(=O)O.O=C(O)C(F)(F)F | > 100 µg/mL
C#CC[C@@H](NC(=O)[C@H](C)N)C(=O)O.O=C(O)C(F)(F)F | > 100 µg/mL

The molecules below were run on Serratia marcescens (assay: Minimum inhibitory concentration against Serratia marcescens). Conditions: not given.
Assay type: functional
How it was run: as §1

SMILES | MIC
CSCC[C@H](N)C(=O)N[C@@H](CCl)C(=O)O.O=C(O)C(F)(F)F | 50 µg/mL
C[C@H](NC(=O)[C@@H](N)CCl)C(=O)O.O=C(O)C(F)(F)F | > 100 µg/mL
C[C@H](N)C(=O)N[C@@H](CCl)C(=O)O.O=C(O)C(F)(F)F | > 100 µg/mL
CCC[C@H](N)C(=O)N[C@@H](CCl)C(=O)O.O=C(O)C(F)(F)F | > 100 µg/mL
C#CC[C@@H](NC(=O)[C@H](C)N)C(=O)O.O=C(O)C(F)(F)F | > 100 µg/mL

Each molecule was assayed on Shigella flexneri (assay: Minimum inhibitory concentration against Shigella flexneri). Conditions: not given.
Assay type: functional
How it was run: as §1

SMILES | MIC
CSCC[C@H](N)C(=O)N[C@@H](CCl)C(=O)O.O=C(O)C(F)(F)F | > 100 µg/mL
C[C@H](NC(=O)[C@@H](N)CCl)C(=O)O.O=C(O)C(F)(F)F | > 100 µg/mL
C[C@H](N)C(=O)N[C@@H](CCl)C(=O)O.O=C(O)C(F)(F)F | > 100 µg/mL
CCC[C@H](N)C(=O)N[C@@H](CCl)C(=O)O.O=C(O)C(F)(F)F | > 100 µg/mL
C#CC[C@@H](NC(=O)[C@H](C)N)C(=O)O.O=C(O)C(F)(F)F | > 100 µg/mL

What follows are molecules tested on Staphylococcus epidermidis (assay: Minimum inhibitory concentration against Staphylococcus epidermidis). Conditions: not given.
Assay type: functional
How it was run: as §1

SMILES | MIC
CSCC[C@H](N)C(=O)N[C@@H](CCl)C(=O)O.O=C(O)C(F)(F)F | 0.025 µg/mL
C[C@H](NC(=O)[C@@H](N)CCl)C(=O)O.O=C(O)C(F)(F)F | 0.025 µg/mL
C[C@H](N)C(=O)N[C@@H](CCl)C(=O)O.O=C(O)C(F)(F)F | 0.0125 µg/mL
CCC[C@H](N)C(=O)N[C@@H](CCl)C(=O)O.O=C(O)C(F)(F)F | 0.025 µg/mL
C#CC[C@@H](NC(=O)[C@H](C)N)C(=O)O.O=C(O)C(F)(F)F | > 100 µg/mL

Each molecule was assayed on Streptococcus agalactiae (assay: Minimum inhibitory concentration against Streptococcus agalactiae). Conditions: not given.
Assay type: functional
How it was run: as §2

SMILES | MIC
CSCC[C@H](N)C(=O)N[C@@H](CCl)C(=O)O.O=C(O)C(F)(F)F | 0.2 µg/mL
C[C@H](NC(=O)[C@@H](N)CCl)C(=O)O.O=C(O)C(F)(F)F | 0.39 µg/mL
C[C@H](N)C(=O)N[C@@H](CCl)C(=O)O.O=C(O)C(F)(F)F | 0.2 µg/mL
CCC[C@H](N)C(=O)N[C@@H](CCl)C(=O)O.O=C(O)C(F)(F)F | 0.2 µg/mL
C#CC[C@@H](NC(=O)[C@H](C)N)C(=O)O.O=C(O)C(F)(F)F | > 100 µg/mL

Each molecule was assayed on Staphylococcus aureus (assay: Minimum inhibitory concentration against Staphylococcus aureus). Conditions: not given.
Assay type: functional
How it was run: as §1

SMILES | MIC
CSCC[C@H](N)C(=O)N[C@@H](CCl)C(=O)O.O=C(O)C(F)(F)F | 0.025 µg/mL
C[C@H](NC(=O)[C@@H](N)CCl)C(=O)O.O=C(O)C(F)(F)F | 0.05 µg/mL
C[C@H](N)C(=O)N[C@@H](CCl)C(=O)O.O=C(O)C(F)(F)F | 0.0125 µg/mL
CCC[C@H](N)C(=O)N[C@@H](CCl)C(=O)O.O=C(O)C(F)(F)F | 0.025 µg/mL
C#CC[C@@H](NC(=O)[C@H](C)N)C(=O)O.O=C(O)C(F)(F)F | > 100 µg/mL

What follows are molecules tested on Enterococcus faecalis (assay: Minimum inhibitory concentration against Streptococcus faecalis). Conditions: not given.
Assay type: functional
How it was run: as §1

SMILES | MIC
CSCC[C@H](N)C(=O)N[C@@H](CCl)C(=O)O.O=C(O)C(F)(F)F | 0.39 µg/mL
C[C@H](NC(=O)[C@@H](N)CCl)C(=O)O.O=C(O)C(F)(F)F | > 100 µg/mL
C[C@H](N)C(=O)N[C@@H](CCl)C(=O)O.O=C(O)C(F)(F)F | > 100 µg/mL
CCC[C@H](N)C(=O)N[C@@H](CCl)C(=O)O.O=C(O)C(F)(F)F | 0.39 µg/mL
C#CC[C@@H](NC(=O)[C@H](C)N)C(=O)O.O=C(O)C(F)(F)F | > 100 µg/mL

These molecules were tested on Streptococcus pyogenes (assay: Minimum inhibitory concentration against Streptococcus pyogenes). Conditions: not given.
Assay type: functional
How it was run: as §2

SMILES | MIC
CSCC[C@H](N)C(=O)N[C@@H](CCl)C(=O)O.O=C(O)C(F)(F)F | > 100 µg/mL
C[C@H](NC(=O)[C@@H](N)CCl)C(=O)O.O=C(O)C(F)(F)F | > 100 µg/mL
C[C@H](N)C(=O)N[C@@H](CCl)C(=O)O.O=C(O)C(F)(F)F | > 100 µg/mL
CCC[C@H](N)C(=O)N[C@@H](CCl)C(=O)O.O=C(O)C(F)(F)F | > 100 µg/mL
C#CC[C@@H](NC(=O)[C@H](C)N)C(=O)O.O=C(O)C(F)(F)F | > 100 µg/mL
